Entries after “also recorded” stand apart in the source; their conditions may differ. Like-named read-outs stand apart in the source and are kept apart here.
How the values were obtained:
[1] = tested on: mice with chronic constriction injury (CCI) of the sciatic nerve; assay: CCI model of neuropathic pain; format: in vivo, mouse; details: for Effect on Paw Withdrawal Thresholds (PWT) in contralateral paws: data not shown; for Time of maximal effect on mechano-allodynia: i.p. 3 µmol/kg on D7 after CCI; for Reversal of mechano-allodynia after CCI: i.p. 3 µmol/kg on day 7 (D7) after CCI, mouse
How it was run: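 Male CD-1 mice (25–30 g), housed 4–5 per cage with a 12 h light/dark cycle. CCI of the left sciatic nerve (Bennett model) under isoflurane (3% induction, 2% maintenance in 100% O2); wound closed with a muscle suture and skin clip. Test compound or vehicle (5% DMSO in saline) given i.p. at 3 µmol/kg on D7, at peak mechano-allodynia. Experimenters blinded; mean ± SEM.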

[2] = tested on: A3AR−/− mice with CCI of the sciatic nerve; assay: CCI model of neuropathic pain in A3AR knockout mice; format: in vivo, mouse; details: i.p. 3 µmol/kg, male A3AR knock-out mice
mA3AR = target: T1, mA3AR (Mus musculus, UniProt Q61618); assay: Radioligand binding at mA3AR
T1 sequence (Q61618 1-319): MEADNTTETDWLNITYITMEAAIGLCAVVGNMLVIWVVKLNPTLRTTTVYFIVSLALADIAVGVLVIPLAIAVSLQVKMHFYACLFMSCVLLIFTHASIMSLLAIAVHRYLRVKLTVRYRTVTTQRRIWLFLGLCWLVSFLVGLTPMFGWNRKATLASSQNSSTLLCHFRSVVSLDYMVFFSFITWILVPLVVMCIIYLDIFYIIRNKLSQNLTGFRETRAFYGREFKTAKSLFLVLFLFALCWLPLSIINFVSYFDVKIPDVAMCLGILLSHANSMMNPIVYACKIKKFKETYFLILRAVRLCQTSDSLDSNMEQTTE

mA1AR = target: T2, mA1AR (Mus musculus, UniProt Q60612); format: cell-based; details: tested up to 10 µM
T2 sequence (Q60612 1-326): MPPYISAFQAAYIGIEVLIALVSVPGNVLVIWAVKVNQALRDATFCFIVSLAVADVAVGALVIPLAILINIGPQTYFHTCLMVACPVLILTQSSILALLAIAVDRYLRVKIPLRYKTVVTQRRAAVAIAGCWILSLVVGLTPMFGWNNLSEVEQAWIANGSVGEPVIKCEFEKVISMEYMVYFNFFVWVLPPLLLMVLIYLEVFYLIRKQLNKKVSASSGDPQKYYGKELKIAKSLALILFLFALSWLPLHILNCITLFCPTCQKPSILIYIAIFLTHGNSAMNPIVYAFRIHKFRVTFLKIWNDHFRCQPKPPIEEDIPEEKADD

hA3AR = target: T3, hA3AR (Homo sapiens, UniProt P0DMS8); assay: Radioligand binding at hA3AR
T3 sequence (P0DMS8 1-318): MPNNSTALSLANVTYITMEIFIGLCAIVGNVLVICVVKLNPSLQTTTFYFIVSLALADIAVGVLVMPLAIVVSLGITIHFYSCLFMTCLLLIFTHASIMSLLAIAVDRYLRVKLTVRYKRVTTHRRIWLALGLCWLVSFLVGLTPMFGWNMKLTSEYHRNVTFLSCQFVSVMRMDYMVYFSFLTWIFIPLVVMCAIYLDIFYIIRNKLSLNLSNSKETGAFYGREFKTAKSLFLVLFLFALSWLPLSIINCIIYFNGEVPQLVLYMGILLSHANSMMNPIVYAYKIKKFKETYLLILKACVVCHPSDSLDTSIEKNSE

[3] = tested on: mice with chronic constriction injury (CCI) of the sciatic nerve; details: cited from earlier work; for Reversal of neuropathic pain following CCI in mice: via an A3AR-mediated mechanism

| Compound | Effect on Paw Withdrawal Thresholds (PWT) in contralateral paws [1] | Time of maximal effect on mechano-allodynia [1] | Reversal of mechano-allodynia after CCI [1] | Anti-allodynic effect in A3AR−/− mice [2] | Effect on Paw Withdrawal Thresholds (PWT) in contralateral paws [3] | Reversal of neuropathic pain following CCI in mice [3] | also measured |
| --- | --- | --- | --- | --- | --- | --- | --- |
| CNC(=O)[C@@]12C[C@@H]1[C@@H](n1cnc3c(NCc4cccc(Cl)c4)nc(C#Cc4ccc(S(=O)(=O)O)cc4)nc31)[C@H](O)[C@@H]2O [Compound 6, 4-((6-(3-Chlorobenzylamino)-9-((1S,2R,3S,4R,5S)-3,4-dihydroxy-5-(methylcarbamoyl)bicyclo[3.1.0]hexan-2-yl)-9H-purin-2-yl)ethynyl)benzenesulfonic acid] | lacked effect | ≤ 1 h | reversed mechano-allodynia | significantly but not completely abrogated; also recorded: retained the ability to produce a small protective effect | – | – | – |
| CNC(=O)[C@@]12C[C@@H]1[C@@H](n1cnc3c(NCc4cccc(Cl)c4)nc(C#Cc4cccc(S(=O)(=O)O)c4)nc31)[C@H](O)[C@@H]2O [Compound 7, 3-((6-(3-Chlorobenzylamino)-9-((1S,2R,3S,4R,5S)-3,4-dihydroxy-5-(methylcarbamoyl)bicyclo[3.1.0]hexan-2-yl)-9H-purin-2-yl)ethynyl)benzenesulfonic acid] | lacked effect | ≤ 1 h | reversed mechano-allodynia | completely lost; also recorded: completely eliminated | – | – | A3AR selectivity in comparison to the A1AR and A2AAR (mA3AR): > 1000 fold; Functional activity at the mA1AR (mA1AR): completely inactive up to 10 µM; A3AR selectivity in comparison to the A1AR and A2AAR (hA3AR): > 10,000 fold |
| CCCOC(=O)c1c(-c2ccccc2)nc(CC)c(C(=O)SCC)c1CCC [compound 45, 5-propyl-2-ethyl-4-propyl-3-(ethylsulfanylcarbonyl)-6-phenylpyridine-5-carboxylate, reference compound] | – | – | – | – | – | – | Effect of antagonist on the anti-allodynic actions of systemic agonist 7 ([1]; 45 intrathecal 3 nmol, 7 at 3 µmol/kg): had no effect; also recorded: did not block the effects of systemic 7; Blocking of the anti-allodynic effects of A3AR agonist 1a ([3]; antagonist administered systemically, identical CCI model): completely effective |
| CNC(=O)[C@H]1O[C@@H](n2cnc3c(NCc4cccc(I)c4)nc(Cl)nc32)[C@H](O)[C@@H]1O [1b, 2-Chloro-N^6-(3-iodobenzyl)adenosine-5'-N-methyluronamide] | – | – | – | – | lacked effect | reverse the development of neuropathic pain | – |
| CNC(=O)[C@H]1O[C@@H](n2cnc3c(NCc4cccc(I)c4)ncnc32)[C@H](O)[C@@H]1O [1a, N^6-(3-iodobenzyl)adenosine-5'-N-methyluronamide] | – | – | – | – | lacked effect | reverse the development of neuropathic pain | – |

Reference: article PMC3858399 (Journal of medicinal chemistry, 2013)
